Measurements: ChEMBL document CHEMBL1158940, “Antihyperlipidemic effect of flavonoids from Prunus davidiana” (1991)

Key:
Format in all cases: functional
Design in all cases: scale not given: the % may be the effect or the level left
Settings in all cases: route intraperitoneal
Rattus norvegicus [1] = assay: Antihyperlipidemic effect in high fat diet-induced rat assessed as decrease in serum total cholesterol level at 10 mg/kg, ip relative to control
Procedure, shortened: (§1)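 Male JCL:Wistar rats (150 g) on commercial chow 1 week, then high-fat diet (10 g soybean oil per 100 g, casein, α-cornstarch) 6 days, pair-matched for blood triglyceride and body weight. Compound suspended in 5% EtOH/saline, ip once daily for 3 days; controls get vehicle. Sacrificed 4 h after last dose (2–3 PM); serum separated at 1000 g, 4°. Six rats per group; percent of control; Student's t-test.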

Rattus norvegicus [2] = assay: Antihyperlipidemic effect in high fat diet-induced rat assessed as decrease in serum triglyceride level at 20 mg/kg, ip relative to control; procedure, shortened: as §1
Rattus norvegicus [3] = assay: Antihyperlipidemic effect in high fat diet-induced rat assessed as decrease in serum total cholesterol level at 20 mg/kg, ip relative to control; procedure, shortened: as §1
Rattus norvegicus [4] = assay: Antihyperlipidemic effect in high fat diet-induced rat assessed as decrease in serum triglyceride level at 10 mg/kg, ip relative to control; procedure, shortened: as §1

| Compound | Activity (Rattus norvegicus [1]) [%] | Activity (Rattus norvegicus [2]) [%] | Activity (Rattus norvegicus [3]) [%] | Activity (Rattus norvegicus [4]) [%] |
| --- | --- | --- | --- | --- |
| COc1ccc([C@@H]2CC(=O)c3c(O[C@@H]4O[C@H](CO)[C@@H](O)[C@H](O)[C@H]4O)cc(O)cc3O2)cc1O | 88 | 90 | 101 | 100 |
| Oc1cc(O)c2c(c1)O[C@H](c1ccc(O)c(O)c1)[C@@H](O)C2 [CIANIDANOL] | 95 | 73 | 99 | 75 |
| O=C1C[C@@H](c2ccc(O)cc2)Oc2cc(O[C@@H]3O[C@H](CO)[C@@H](O)[C@H](O)[C@H]3O)cc(O)c21 [PRUNIN] | 102 | 107 | 91 | 90 |
